# From ChEMBL document CHEMBL1121506, “Evaluation of rotenone and related compounds as antagonists of slow-reacting substance of anaphylaxis” (J Med Chem, 1980)
# Columns and labels:
# Cavia porcellus [1] = experiment: Compound was evaluated in vivo for collapse time in guinea pig anaphylaxis model at dose 10 mg/kg; assay type: functional
# Outline: (§1)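 Guinea pigs were sensitized with 10% ovalbumin (1 mL s.c. plus 1 mL i.p.), and about 4 weeks later received the antagonist orally. They were then exposed to aerosolized ovalbumin, with collapse time as the endpoint and no collapse within 6 min taken as maximal protection. Groups (4–15 animals) were compared with controls by one-way ANOVA and Dunnett's test after Bartlett's test.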
# Cavia porcellus [2] = organism: Cavia porcellus; experiment: Compound was evaluated for the inhibitory activity against Acetylcholine in guinea pig ileum; assay type: functional; set-up: concentration or dose not given beside the values
# Cavia porcellus [3] = organism: Cavia porcellus; experiment: Compound was evaluated for the inhibitory activity against Histamine in guinea pig ileum; assay type: functional; set-up: concentration or dose not given beside the values
# Cavia porcellus [4] = organism: Cavia porcellus; experiment: Compound was evaluated for the inhibitory activity against Serotonin in guinea pig ileum; assay type: functional
# Cavia porcellus [5] = organism: Cavia porcellus; experiment: Compound was evaluated for the inhibitory activity against slow reacting substance of anaphylaxis (SRS-A) of guinea pig ileum; assay type: functional, organism-based
# Outline: (§2)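 Guinea pig ileum strip in Tyrode's solution at 37 °C, aerated with 95% O2-5% CO2. SRS-A came from rat peritoneal shock fluid after passive peritoneal anaphylaxis, and its specificity was checked against atropine (5 × 10^-7 M) and mepyramine (10^-6 M). The SRS-A dose was set to give ca. 60% of maximal contraction. Antagonist was added 2 min before challenge; percent inhibition was read, and IC50 was interpolated from dose-response curves.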
# Cavia porcellus [6] = organism: Cavia porcellus; experiment: Compound was evaluated for the inhibitory activity against slow reacting substance of anaphylaxis (SRS-A) of guinea pig ileum;NA means not active; assay type: functional, organism-based
# Outline: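 Guinea pig ileum strip in Tyrode's solution at 37 °C, aerated with 95% O2-5% CO2. SRS-A came from rat peritoneal shock fluid after passive peritoneal anaphylaxis, dosed to give ca. 60% of maximal contraction. Atropine (5 × 10^-7 M) and mepyramine (10^-6 M) checks were run. Antagonist was added 2 min before SRS-A challenge, and percent inhibition recorded. IC50 was interpolated from two or at least three dose-response curves.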
# Cavia porcellus [7] = experiment: Compound was evaluated in vivo for collapse time in guinea pig anaphylaxis model at dose 5 mg/kg; assay type: functional; outline: as §1
# Cavia porcellus [8] = organism: Cavia porcellus; experiment: Compound was evaluated for the inhibitory activity against slow reacting substance of anaphylaxis (SRS-A) of guinea pig ileum;NA denotes not active; assay type: functional, organism-based; outline: as §2
IC50 (Cavia porcellus [6]),SMILES,Collapse time (Cavia porcellus [1]),Inhibition (Cavia porcellus [2]),Inhibition (Cavia porcellus [3]),Inhibition (Cavia porcellus [4]),IC50 (Cavia porcellus [5]),Collapse time (Cavia porcellus [7]),IC50 (Cavia porcellus [8])
–,CCCc1c(OCC(O)COc2ccc3c(=O)cc(C(=O)[O-])oc3c2CCC)ccc(C(C)=O)c1O.[Na+] (stereo not given) [FPL-55712 SODIUM SALT],253 s,0%,0%,0%,0.042 µg/mL,–,–
–,C=C(C)[C@H]1Cc2c(ccc3c2O[C@H]2COc4cc(OC)c(OC)cc4[C@H]2C3=O)O1,240 s,11%,28%,87%,0.0247 µg/mL,–,–
–,COc1cc2c(cc1OC)[C@]1(O)C(=O)c3ccc4c(c3O[C@@H]1CO2)C=CC(C)(C)O4 [TEPHROSIN],–,–,–,–,0.2 µg/mL,–,–
Not Active,C=C(C)[C@H]1Cc2c(ccc(C(=O)Cc3cc(OC)c(OC)cc3OCC(=O)O)c2O)O1,167 s,0%,0%,–,–,–,–
–,COc1cc2c(cc1OC)[C@@H]1C(=O)c3ccc4c(c3O[C@@H]1CO2)C[C@H](C(C)C)O4,–,25%,29%,60%,0.0238 µg/mL,–,–
–,C=C(C)[C@H]1Cc2c(ccc3c(=O)c4c(oc23)COc2cc(OC)c(OC)cc2-4)O1 [DEHYDROROTENONE],248 s,0%,0%,–,–,216 s,Not Active
Not Active,C=C(C)[C@H]1Cc2c(ccc3c2OC2COc4cc(OC)c(OC)cc4C2(OC(C)=O)C3=O)O1 (stereo not given in full) [ACETYLROTENOLENE],–,0%,0%,–,–,–,–
–,C=C(C)[C@H]1Cc2c(ccc3c2OC2COc4cc(OC)c(OC)cc4C2/C3=N/OC(=O)OCC)O1 (stereo not given in full) [O-CARBETHOXY ROTENONE OXIME],–,–,–,–,0.4 µg/mL,–,–
–,C=C(C)[C@H]1Cc2c(ccc3c2OC2COc4cc(OC)c(OC)cc4C2/C3=N/OC(C)=O)O1 (stereo not given in full),–,–,–,–,0.4 µg/mL,–,–
–,COc1cc2c(cc1OC)[C@@H]1C(=O)c3ccc4oc(C(C)C)cc4c3O[C@@H]1CO2 [ISOROTENONE],211 s,28%,30%,–,0.062 µg/mL,–,–
–,C=C(C)[C@H]1Cc2c(ccc3c2OC2COc4cc(OC)c(OC)cc4C2/C3=N/O)O1 (stereo not given in full),248 s,–,–,–,0.4 µg/mL,–,–
–,C=C(C)[C@H]1Cc2c(ccc3c2O[C@@H]2COc4cc(OC)c(OC)cc4[C@@H]2C3=O)O1 [ROTENONE],–,15%,38%,92%,0.0155 µg/mL,288 s,–
